SMILES strings stand for the structures.

One experiment concerns male L.dispar. Put plainly: initial field experiment, attraction of male moths. It counts as in vivo, Lymantria dispar. The following applies: initial field experiment (data not shown).
In experiment [1] the target is T1, LdisPBP2 (Lymantria dispar, UniProt O16106).
T1 sequence (O16106 21-165): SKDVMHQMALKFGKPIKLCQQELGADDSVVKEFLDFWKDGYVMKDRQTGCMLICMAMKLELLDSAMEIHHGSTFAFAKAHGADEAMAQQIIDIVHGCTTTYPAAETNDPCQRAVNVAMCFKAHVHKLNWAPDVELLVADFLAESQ
The experiment can be described thus: competitive fluorescence binding assay with 1-NPN as probe, LdisPBP2. Summed up: (§1)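 N-terminally His-tagged recombinant PBP was expressed in E. coli BL21(DE3) (0.25 mM IPTG, 18°C overnight), then purified by Ni-resin and gel filtration. 2 μM protein plus 2 μM 1-NPN in 50 mM Tris-HCl pH 7.3 or 50 mM Na2HPO4-citric acid pH 5.5, at 25°C; ex 337 nm, em 370–470 nm. Competitors (1 mM methanol stock) at 2–20 μM. IC50 = half-maximal fluorescence reduction; Ki = IC50/(1+[1-NPN]/K1-NPN). Triplicates.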

Experiment [2] has as its target T2, LdisPBP1 (Lymantria dispar, UniProt O16105).
T2 sequence (O16105 20-162): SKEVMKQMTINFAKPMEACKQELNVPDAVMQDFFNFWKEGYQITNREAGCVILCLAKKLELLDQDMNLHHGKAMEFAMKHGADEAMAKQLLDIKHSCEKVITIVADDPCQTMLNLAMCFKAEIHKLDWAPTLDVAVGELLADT
The experiment can be described thus: competitive fluorescence binding assay with 1-NPN as probe, LdisPBP1. In outline:
as §1

Another experiment has as its system gypsy moth. The following applies: cited from earlier work.
A further experiment deals with PBP1. The following applies: cited from earlier work.
In experiment [3] the target is T2, LdisPBP1. The experiment can be described thus: fluorescence titration of 1-NPN with LdisPBP1. The conditions noted are these: dissociation constant of the LdisPBP1/1-NPN complex. It is filed as binding. In outline:
(§2)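 Recombinant His-tagged PBP from E. coli, Ni-resin and gel-filtration purified. A 2 μM protein solution in 50 mM Tris-HCl pH 7.3 or 50 mM Na2HPO4-citric acid pH 5.5 was titrated with 1-NPN (1 mM methanol stock) to 1–20 μM final. 25°C; excitation 337 nm, emission 370–470 nm, 10 nm slits. Kd calculated from the binding curve; three independent measurements.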

The target in experiment [4] is T1, LdisPBP2. The experiment can be described thus: fluorescence titration of 1-NPN with LdisPBP2. The conditions noted are these: dissociation constant of the LdisPBP2/1-NPN complex. It is filed as binding. In outline:
as §2

Where [5] appears, read: PBP2[Ki(μM)] pH5.5, pH 5.5, n=3, 2 μM protein and 1-NPN.
Where [6] appears, read: PBP2[Ki(μM)] pH7.3, pH 7.3, n=3, 2 μM protein and 1-NPN.
Where [7] appears, read: PBP1[Ki(μM)] pH5.5, pH 5.5, n=3, 2 μM protein and 1-NPN.
The mark [8] stands for this setting: PBP1[Ki(μM)] pH7.3, pH 7.3, n=3, 2 μM protein and 1-NPN.

In the case of `O=Cc1ccccc1O` [Sal, Salicylaldehyde], the “attraction of male L.dispar compared with (+)-D alone” value with male L.dispar was “reverse”. Further, the Ki at LdisPBP2 [1] (setting [5]) is 6.06 ± 0.06 µM; at LdisPBP2 [1] (setting [6]), 5.32 ± 0.07 µM; at LdisPBP1 [2] (setting [7]) it was 3.05 ± 0.01 µM; at LdisPBP1 [2] (setting [8]) it was 2.93 ± 0.02 µM.

`CCCCCCCCCCC1OC12CC2` (stereo not shown) [OXP1, 2-decyl-1-oxaspiro[2.2]pentane]: the inhibition constant Ki was 1.88 ± 0.02 µM at LdisPBP2 [1] (setting [5]), 1.85 ± 0.02 µM on LdisPBP2 [1] (setting [6]), 0.68 ± 0.01 µM on LdisPBP1 [2] (setting [7]) and 1.87 ± 0.01 µM on LdisPBP1 [2] (setting [8]). The “effect on the pheromone” value in the experiment on gypsy moth is reported as “inhibited the effect of the pheromone”.

Turning to `O=C(CCCCC(=O)OCC1CCC2OC2C1)OCC1CCC2OC2C1` (stereo not shown) [Bis, Bis(3,4-epoxycyclohexylmethyl) adipate], the “attraction of male L.dispar compared with (+)-D alone” value in the experiment on male L.dispar was “reverse”. Also, the inhibition constant Ki on LdisPBP2 [1] (setting [5]) was found to be 3.54 ± 0.01 µM; on LdisPBP2 [1] (setting [6]) it was 1.97 ± 0.01 µM; at LdisPBP1 [2] (setting [7]), 2.2 ± 0.01 µM; on LdisPBP1 [2] (setting [8]), 3.25 ± 0.02 µM.

Regarding `CCCCCCCCCC[C@H]1O[C@H]1CCCCC(C)C` [(-)-disparlure], the “binding preference of PBP1 for pheromone enantiomers” value in the experiment with PBP1 was “preferentially bound”.

Take `c1ccc(Nc2cccc3ccccc23)cc1` [1-NPN, N-phenyl-1-naphthylamine]: the Kd on LdisPBP1 [3] (pH 5.5) was 1.71 ± 0.2 µM; on LdisPBP1 [3] (pH 7.3) it was 1.77 ± 0.31 µM; on LdisPBP2 [4] (pH 5.5), 8.74 ± 2.05 µM; on LdisPBP2 [4] (pH 7.3), 2.03 ± 0.42 µM.

For the molecule `OCCCCC1OC12CC2` (stereo not shown) [OXP2, 4-(1-oxaspiro[2.2]pent-2-yl)butan-1-ol], the Ki on LdisPBP2 [1] (setting [5]) turned out to be 5.14 ± 0.06 µM; on LdisPBP2 [1] (setting [6]), 2.46 ± 0.02 µM; at LdisPBP1 [2] (setting [7]) it was 6.33 ± 0.18 µM; at LdisPBP1 [2] (setting [8]), 2.99 ± 0.08 µM. Also, the “effect on the pheromone” value in the experiment with gypsy moth is “enhanced that of pheromone”.

Usually Ki stands for a measure of affinity in units of concentration, obtained from inhibition or displacement. High values mean weaker binding, low ones tighter binding. For orientation: Kd means the equilibrium constant for the complex coming apart. Higher therefore signals lower affinity.

(Values after paper PMC3421229 (International Journal of Biological Sciences, 2012).)
